Data as given in ChEMBL document CHEMBL5620421, “2,6-Disubstituted 7-(naphthalen-2-ylmethyl)-7H-purines as a new class of potent antitubercular agents inhibiting DprE1” (Eur J Med Chem, 2023).
Values after ≈ are worked out from the molar mass of the structure shown.

How the values were obtained:
Format in all cases: functional
[1] = test system: Mycobacterium kansasii; assay: Antitubercular activity against Mycobacterium kansasii CNCTC My 235/80 assessed as inhibition of bacterial growth measured after 7 days of incubation by Sulas semisynthetic medium based assay; settings: CNCTC My 235/80, 168 h, time 7 day
Method in brief: (§1)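 Micromethod in Sula's semisynthetic medium. MIC is the lowest concentration inhibiting >99% of the mycobacterial population. Isoniazid was the standard.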

[2] = test system: Mycobacterium avium; assay: Antitubercular activity against Mycobacterium avium CNCTC My 330/88 assessed as inhibition of bacterial growth measured after 14 days of incubation by Sulas semisynthetic medium based assay; settings: CNCTC My 330/88, 336 h, time 14 day
Method in brief: (§2)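 M. avium was tested by the micromethod in Sula's semisynthetic medium. Compounds in DMSO at 1000 to 0.5 μmol/L. Incubation at 37 °C, read at 14 and 21 days. MIC is the lowest concentration giving >99% growth inhibition.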

[3] = test system: Mycobacterium tuberculosis; assay: Antitubercular activity against Mycobacterium tuberculosis CNCTC My 331/88 (H37Rv) assessed as inhibition of bacterial growth measured after 21 days of incubation by Sulas semisynthetic medium based assay; settings: 504 h, time 21 day
Method in brief: (§3)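 Micromethod MIC in Sula's semisynthetic medium. MIC is the lowest concentration inhibiting >99% of the mycobacterial population. Isoniazid was the standard drug.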

[4] = test system: Mycobacterium kansasii; assay: Antitubercular activity against Mycobacterium kansasii CNCTC My 235/80 assessed as inhibition of bacterial growth measured after 14 days of incubation by Sulas semisynthetic medium based assay; settings: CNCTC My 235/80, 336 h, time 14 day; method in brief: as §1
[5] = test system: Mycobacterium avium; assay: Antitubercular activity against Mycobacterium avium CNCTC My 330/88 assessed as inhibition of bacterial growth measured after 21 days of incubation by Sulas semisynthetic medium based assay; settings: CNCTC My 330/88, 504 h, time 21 day; method in brief: as §2
[6] = test system: Mycobacterium kansasii; assay: Antitubercular activity against Mycobacterium kansasii CNCTC My 235/80 assessed as inhibition of bacterial growth measured after 21 days of incubation by Sulas semisynthetic medium based assay; settings: CNCTC My 235/80, 504 h, time 21 day; method in brief: as §1
[7] = test system: Mycobacterium tuberculosis; assay: Antitubercular activity against Mycobacterium tuberculosis CNCTC My 331/88 (H37Rv) assessed as inhibition of bacterial growth measured after 14 days of incubation by Sulas semisynthetic medium based assay; settings: 336 h, time 14 day; method in brief: as §3

SMILES | MIC99 [1] | MIC99 [2] | MIC99 [3] | MIC99 [4] | MIC99 [5] | MIC99 [6] | MIC99 [7]
O=c1[nH]c(N2CCOCC2)nc2c1ncn2Cc1ccccc1 | > 500 µM | > 500 µM | > 500 µM | > 500 µM | > 500 µM | > 500 µM | > 500 µM
O=c1[nH]c(N2CCOCC2)nc2c1ncn2Cc1ccc2ccccc2c1 | > 250 µM | > 250 µM | > 250 µM | > 250 µM | > 250 µM | > 250 µM | > 250 µM
Clc1ncnc2ncn(Cc3ccc4ccccc4c3)c12 | 1000 µM (≈ 295 µg/mL) | > 1000 µM | 125 µM (≈ 36.8 µg/mL) | > 1000 µM | > 1000 µM | > 1000 µM | 125 µM (≈ 36.8 µg/mL)
O=c1[nH]c(N2CCOCC2)nc2ncn(Cc3cccc4ccccc34)c12 | > 500 µM | > 500 µM | > 500 µM | > 500 µM | > 500 µM | > 500 µM | > 500 µM
O=c1[nH]c(N2CCOCC2)nc2ncn(-c3ccsc3)c12 | > 500 µM | > 500 µM | > 500 µM | > 500 µM | > 500 µM | – | > 500 µM
O=c1[nH]c(N2CCOCC2)nc2c1ncn2Cc1ccc(Cl)cc1 | > 500 µM | > 500 µM | > 500 µM | > 500 µM | > 500 µM | > 500 µM | > 500 µM
S=c1[nH]cnc2ncn(Cc3ccc4ccccc4c3)c12 | > 500 µM | > 500 µM | > 500 µM | > 500 µM | > 500 µM | > 500 µM | > 500 µM
COc1ccc(Cn2cnc3c(=O)[nH]c(N4CCOCC4)nc32)cc1 | > 500 µM | > 500 µM | > 500 µM | > 500 µM | > 500 µM | > 500 µM | > 500 µM
Oc1nc(N2CCOCC2)nc2ncn(Cc3ccccc3)c12 | > 500 µM | > 500 µM | > 500 µM | > 500 µM | > 500 µM | > 500 µM | > 500 µM
O=c1[nH]c(N2CCOCC2)nc2ccn(Cc3ccc4ccccc4c3)c12 | > 500 µM | > 500 µM | > 500 µM | > 500 µM | > 500 µM | > 500 µM | > 500 µM
O=c1[nH]c(N2CC3(COC3)C2)nc2ncn(Cc3ccc4ccccc4c3)c12 | > 500 µM | > 500 µM | > 500 µM | > 500 µM | > 500 µM | > 500 µM | > 500 µM
COCCNc1nc2ncn(Cc3ccc4ccccc4c3)c2c(=O)[nH]1 | > 500 µM | > 500 µM | > 500 µM | > 500 µM | > 500 µM | > 500 µM | > 500 µM
CN1CCN(c2nc3ncn(Cc4ccc5ccccc5c4)c3c(=O)[nH]2)CC1 | 250 µM (≈ 93.6 µg/mL) | > 500 µM | 500 µM (≈ 187 µg/mL) | 500 µM (≈ 187 µg/mL) | > 500 µM | 500 µM (≈ 187 µg/mL) | 250 µM (≈ 93.6 µg/mL)
S=c1[nH]c(=S)c2c(ncn2Cc2ccc3ccccc3c2)[nH]1 | > 500 µM | > 500 µM | > 500 µM | > 500 µM | > 500 µM | > 500 µM | > 500 µM
O=c1[nH]cnc2ncn(Cc3ccc4ccccc4c3)c12 | 125 µM (≈ 34.5 µg/mL) | > 500 µM | > 500 µM | > 500 µM | > 500 µM | > 500 µM | > 500 µM
O=c1[nH]c(N2CCOCC2)nc2ncn(Cc3ccc(Cl)cc3)c12 | 125 µM (≈ 43.2 µg/mL) | > 500 µM | > 500 µM | 250 µM (≈ 86.4 µg/mL) | > 500 µM | > 500 µM | > 500 µM

SMILES | MIC99 [1] | MIC99 [2] | MIC99 [3] | MIC99 [4] | MIC99 [5] | MIC99 [6] | MIC99 [7]
COCCN(C)c1nc2ncn(Cc3ccc4ccccc4c3)c2c(=O)[nH]1 | > 500 µM | > 500 µM | > 500 µM | > 500 µM | > 500 µM | > 500 µM | > 500 µM
O=c1[nH]c(NCCO)nc2ncn(Cc3ccc4ccccc4c3)c12 | > 500 µM | > 500 µM | > 500 µM | > 500 µM | > 500 µM | > 500 µM | > 500 µM
COc1cccc(Cn2cnc3c(=O)[nH]c(N4CCOCC4)nc32)c1 | > 500 µM | > 500 µM | > 500 µM | > 500 µM | > 500 µM | > 500 µM | > 500 µM
CC(C)c1ccc(Cn2cnc3c(=O)[nH]c(N4CCOCC4)nc32)cc1 | > 250 µM | > 250 µM | > 250 µM | > 250 µM | > 250 µM | > 250 µM | 125 µM (≈ 44.2 µg/mL)
COc1cccc(Cn2cnc3nc(N4CCOCC4)[nH]c(=O)c32)c1 | > 500 µM | – | > 500 µM | > 500 µM | > 500 µM | > 500 µM | 500 µM (≈ 171 µg/mL)
O=c1[nH]c(NC2CCC2)nc2ncn(Cc3ccc4ccccc4c3)c12 | > 500 µM | > 500 µM | > 500 µM | > 500 µM | > 500 µM | > 500 µM | > 500 µM
O=c1[nH]c(N2CCCC2)nc2ncn(Cc3ccc4ccccc4c3)c12 | > 500 µM | > 500 µM | 16 µM (≈ 5.53 µg/mL) | > 500 µM | > 500 µM | > 500 µM | 8 µM (≈ 2.76 µg/mL)
c1ccc2cc(Cn3cnc4nc(N5CCOCC5)nc(NCc5ccncc5)c43)ccc2c1 | 64 µM (≈ 28.9 µg/mL) | 250 µM (≈ 113 µg/mL) | 8 µM (≈ 3.61 µg/mL) | 64 µM (≈ 28.9 µg/mL) | 500 µM (≈ 226 µg/mL) | 64 µM (≈ 28.9 µg/mL) | 8 µM (≈ 3.61 µg/mL)
CN(C)CCNc1nc(N2CCOCC2)nc2ncn(Cc3ccc4ccccc4c3)c12 | 64 µM (≈ 27.6 µg/mL) | 500 µM (≈ 216 µg/mL) | 64 µM (≈ 27.6 µg/mL) | 125 µM (≈ 53.9 µg/mL) | 500 µM (≈ 216 µg/mL) | 125 µM (≈ 53.9 µg/mL) | 32 µM (≈ 13.8 µg/mL)
CN(C)c1nc2ncn(Cc3ccc4ccccc4c3)c2c(=O)[nH]1 | > 500 µM | > 500 µM | > 500 µM | > 500 µM | > 500 µM | > 500 µM | > 500 µM
Cn1c(N2CCOCC2)nc2ncn(Cc3ccc4ccccc4c3)c2c1=O | – | > 500 µM | 64 µM (≈ 24 µg/mL) | > 500 µM | > 500 µM | > 500 µM | 32 µM (≈ 12 µg/mL)
COc1ccc(Cn2cnc3nc(N4CCOCC4)[nH]c(=O)c32)cc1 | – | > 500 µM | 64 µM (≈ 21.8 µg/mL) | > 500 µM | > 500 µM | > 500 µM | 32 µM (≈ 10.9 µg/mL)
c1ccc2cc(Cn3cnc4nc(N5CCOCC5)nc(N5CCOCC5)c43)ccc2c1 | 125 µM (≈ 53.8 µg/mL) | 250 µM (≈ 108 µg/mL) | 125 µM (≈ 53.8 µg/mL) | 125 µM (≈ 53.8 µg/mL) | 500 µM (≈ 215 µg/mL) | 250 µM (≈ 108 µg/mL) | 125 µM (≈ 53.8 µg/mL)
O=c1[nH]c(N2CCOCC2)nc2ncn(-c3cccc4c3sc3ccccc34)c12 | > 250 µM | > 250 µM | > 250 µM | > 250 µM | > 250 µM | > 250 µM | > 250 µM
O=c1[nH]c(N2CCOCC2)nc2c1ncn2Cc1ccc(Cl)c(Cl)c1 | > 250 µM | > 250 µM | > 250 µM | > 250 µM | > 250 µM | > 250 µM | > 250 µM
O=c1[nH]c(NC2CC2)nc2ncn(Cc3ccc4ccccc4c3)c12 | > 500 µM | > 500 µM | > 500 µM | > 500 µM | > 500 µM | > 500 µM | > 500 µM
